Measured values reported in ChEMBL document CHEMBL4622914, “Development of a bioavailable boron-containing PI-103 Bioisostere, PI-103BE” (Bioorg Med Chem Lett, 2020).

Legend:
[1] = Half life in ovariectomized nu/nu mouse assessed 3-(4-morpholinopyrido [3',2':4,5] furo [3,2-d] pyrimidin-2-yl)phenol at 10 mg/kg, po measured upto 24 hrs by UHPLC-MS analysis; format: ADME, organism-based; conditions: in vivo
How it was run: (§1)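 Female ovariectomized Nu/Nu mice, 4–6 weeks old, n = 5 per group. Single 10 mg/kg oral gavage in 5% DMSO/40% PEG 400/55% saline. Orbital-sinus blood was taken at 0.5, 1, 3, 8 and 24 h, one sampling per group, into EDTA. Plasma was spun at 4 °C and stored at −80 °C. The prodrug's boronic acid metabolite and phenol were quantified by C18 UHPLC–TSQ MS/MS with an acetonitrile/water 0.05% formic acid gradient.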

MDA-MB-231 = assay: Antiproliferative activity against human MDA-MB-231 cells assessed as reduction in cell viability incubated for 4 days by coulter counter method; format: functional, cell-based; conditions: MDA-MB-231, 96 h
How it was run: (§2)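 Cancer cells were seeded at 50,000 per well in DMEM with 5% FBS. They were exposed to six compound doses for 4 days, with DMSO as vehicle control and a reference inhibitor as positive control. Cells were counted by Coulter counter. Survival ratio is treated cell number over vehicle cell number. IC50 was taken from dose–response curves. Triplicate experiments.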

[2] = AUC in ovariectomized nu/nu mouse assessed (3-(4-morpholinopyrido [3',2':4,5] furo [3,2-d] pyrimidin-2-yl)phenyl)boronic acid at 10 mg/kg, ip measured upto 24 hrs by UHPLC-MS analysis; format: ADME, organism-based; parameters: time < 24 hr, dose 10 mg/kg, route intraperitoneal; conditions: in vivo
CWR22R = assay: Antiproliferative activity against human 22Rv1 cells assessed as reduction in cell viability incubated for 4 days by coulter counter method; format: functional, cell-based; conditions: 22Rv1, 96 h; how it was run: as §2
[3] = Stability of compound in cell culture medium assessed as compound hydrolysis measured after 0.5 hrs; format: physicochemical
[4] = Drug concentration in ovariectomized nu/nu mouse plasma assessed 3-(4-morpholinopyrido [3',2':4,5] furo [3,2-d] pyrimidin-2-yl)phenol at 10 mg/kg, ip measured after 24 hrs by UHPLC-MS analysis; format: ADME, organism-based; conditions: in vivo
A549 = assay: Antiproliferative activity against human A549 cells assessed as reduction in cell viability incubated for 4 days by coulter counter method; format: functional, cell-based; conditions: A549, 96 h; how it was run: as §2
PC-3 = assay: Antiproliferative activity against human PC3 cells assessed as reduction in cell viability incubated for 4 days by coulter counter method; format: functional, cell-based; conditions: PC-3, 96 h
How it was run: (§3)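 Cells seeded at 50,000 per well in DMEM with 5% FBS, exposed to six concentrations of compound for 4 days; DMSO as vehicle control. Cell numbers counted on a Coulter counter; survival ratio = treated/vehicle cell count. IC50 taken from dose-response curves. Triplicate experiments, mean ± SD.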

[5] = Drug concentration in ovariectomized nu/nu mouse plasma assessed 3-(4-morpholinopyrido [3',2':4,5] furo [3,2-d] pyrimidin-2-yl)phenol at 10 mg/kg, ip measured after 1 hr by UHPLC-MS analysis; format: ADME, organism-based; conditions: in vivo
[6] = Half life in ovariectomized nu/nu mouse assessed (3-(4-morpholinopyrido [3',2':4,5] furo [3,2-d] pyrimidin-2-yl)phenyl)boronic acid at 10 mg/kg, po measured upto 24 hrs by UHPLC-MS analysis; format: ADME, organism-based; conditions: in vivo; how it was run: as §1
[7] = Drug concentration in ovariectomized nu/nu mouse plasma assessed 3-(4-morpholinopyrido [3',2':4,5] furo [3,2-d] pyrimidin-2-yl)phenol at 10 mg/kg, po measured after 8 hrs by UHPLC-MS analysis; format: ADME, organism-based; conditions: in vivo; how it was run: as §1
[8] = AUC in ovariectomized nu/nu mouse assessed 3-(4-morpholinopyrido [3',2':4,5] furo [3,2-d] pyrimidin-2-yl)phenol at 10 mg/kg, ip measured upto 24 hrs by UHPLC-MS analysis; format: ADME, organism-based; parameters: time < 24 hr, dose 10 mg/kg, route intraperitoneal; conditions: in vivo
[9] = Drug concentration in ovariectomized nu/nu mouse plasma assessed (3-(4-morpholinopyrido [3',2':4,5] furo [3,2-d] pyrimidin-2-yl)phenyl)boronic acid at 10 mg/kg, po measured after 3 hrs by UHPLC-MS analysis; format: ADME, organism-based; conditions: in vivo; how it was run: as §1
[10] = AUC (0 to 24 hrs) in ovariectomized nu/nu mouse assessed 3-(4-morpholinopyrido [3',2':4,5] furo [3,2-d] pyrimidin-2-yl)phenol at 10 mg/kg, po measured upto 24 hrs by UHPLC-MS analysis; format: ADME, organism-based; parameters: dose 10 mg/kg, time < 24 hr, route oral; conditions: in vivo; how it was run: as §1
[11] = Half life in ovariectomized nu/nu mouse assessed 3-(4-morpholinopyrido [3',2':4,5] furo [3,2-d] pyrimidin-2-yl)phenol at 10 mg/kg, ip measured upto 24 hrs by UHPLC-MS analysis; format: ADME, organism-based; conditions: in vivo
[12] = Drug concentration in ovariectomized nu/nu mouse plasma assessed (3-(4-morpholinopyrido [3',2':4,5] furo [3,2-d] pyrimidin-2-yl)phenyl)boronic acid at 10 mg/kg, po measured after 24 hrs by UHPLC-MS analysis; format: ADME, organism-based; conditions: in vivo; how it was run: as §1
[13] = Stability of compound in cell culture medium assessed as compound hydrolysis measured after 8 hrs; format: physicochemical
[14] = Drug concentration in ovariectomized nu/nu mouse plasma assessed (3-(4-morpholinopyrido [3',2':4,5] furo [3,2-d] pyrimidin-2-yl)phenyl)boronic acid at 10 mg/kg, ip measured after 1 hr by UHPLC-MS analysis; format: ADME, organism-based; conditions: in vivo
[15] = Drug concentration in ovariectomized nu/nu mouse plasma assessed (3-(4-morpholinopyrido [3',2':4,5] furo [3,2-d] pyrimidin-2-yl)phenyl)boronic acid at 10 mg/kg, ip measured after 24 hrs by UHPLC-MS analysis; format: ADME, organism-based; conditions: in vivo
SK-OV-3 = assay: Antiproliferative activity against human SKOV3 cells assessed as reduction in cell viability incubated for 4 days by coulter counter method; format: functional, cell-based; conditions: SK-OV-3, 96 h; how it was run: as §3
[16] = Stability of compound in cell culture medium assessed as compound hydrolysis measured after 3 hrs; format: physicochemical
[17] = Drug concentration in ovariectomized nu/nu mouse plasma assessed (3-(4-morpholinopyrido [3',2':4,5] furo [3,2-d] pyrimidin-2-yl)phenyl)boronic acid at 10 mg/kg, po measured after 8 hrs by UHPLC-MS analysis; format: ADME, organism-based; conditions: in vivo; how it was run: as §1
[18] = Drug concentration in ovariectomized nu/nu mouse plasma assessed 3-(4-morpholinopyrido [3',2':4,5] furo [3,2-d] pyrimidin-2-yl)phenol at 10 mg/kg, ip measured after 3 hrs by UHPLC-MS analysis; format: ADME, organism-based; conditions: in vivo

t1/2 [1]: 6.5 h
AUC [2]: 400.9 ng·h/mL
Drug degradation [3]: 0.04 µM
Cp [4]: 0.4 ng/mL
Cp [5]: 5.4 ng/mL
t1/2 [6]: 9.2 h
Cp [7]: 4.1 ng/mL
AUC [8]: 32.3 ng·h/mL
Cp [9]: 516.2 ng/mL
AUC [10]: 88.2 ng·h/mL
t1/2 [11]: 12.4 h
Cp [12]: 106.4 ng/mL
Drug degradation [13]: 0 µM
Cp [14]: 44.5 ng/mL
Cp [15]: 6.5 ng/mL
Drug degradation [16]: 0 µM
Cp [17]: 354.2 ng/mL
Cp [18]: 1.3 ng/mL
SMILES: CC1(C)OB(c2cccc(-c3nc(N4CCOCC4)c4oc5ncccc5c4n3)c2)OC1(C)C
IC50 (MDA-MB-231): 440 nM
IC50 (CWR22R): 660 nM
IC50 (A549): 570 nM
IC50 (PC-3): 720 nM
IC50 (SK-OV-3): 1330 nM
